Measured values as given in PubChem BioAssay.
The source made the active and inactive calls. Unless noted, how the calls were made is not given here.

What was measured:
[1] = Coupled enzyme confirmation of inhibitors against recombinant Mtb PanC (AID 375); conditions: coupled enzyme assay; measured here: coupling enzymes IC50 repeat trials unless noted;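 on inhibition: 0% = full reaction with vehicle and 100% = no enzyme background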
[2] = target: Pantothenate synthetase (Mycobacterium tuberculosis (strain ATCC 25618 / H37Rv)) (UniProt P9WIL5); test: as above; conditions: coupled enzyme assay; at 10 µM, stronger effect = higher value
Pantothenate synthetase (Mycobacterium tuberculosis (strain ATCC 25618 / H37Rv)), sequence (P9WIL5 whole entry, looked up): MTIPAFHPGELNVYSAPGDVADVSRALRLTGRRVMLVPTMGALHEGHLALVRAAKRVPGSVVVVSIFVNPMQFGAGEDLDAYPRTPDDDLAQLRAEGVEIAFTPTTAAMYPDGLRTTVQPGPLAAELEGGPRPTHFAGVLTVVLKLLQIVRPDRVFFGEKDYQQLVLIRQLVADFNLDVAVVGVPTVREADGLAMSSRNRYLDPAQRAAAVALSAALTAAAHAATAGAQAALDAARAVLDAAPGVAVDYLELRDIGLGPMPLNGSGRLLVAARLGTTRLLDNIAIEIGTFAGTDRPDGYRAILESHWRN

[3] = reduced viability of SK-BR-3 breast cancer cells – cell-based, 24 h, human, pilot screen (AID 572;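 active means viability at or below 10% of carrier control in both of two separate runs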;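 further: compound exposure lasted between 18 and 24 h rather than exactly 24 h; 100% = carrier-treated control wells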); conditions: SK-BR-3 viability, CellTiter-Glo luminescence, at 10 µM, stronger effect = lower value
[4] = HUVEC growth inhibition – cell-based, human, primary screen (AID 575;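 active means viability at or below 30% in both replicate assays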;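 further: 100% = median of untreated cell wells with 0.1% DMSO on each plate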); conditions: HUVEC proliferation, CellTiter-Glo luminescence, 72 h; at 10 µM; stronger effect = lower value
Procedure, shortened: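 Assay system: Primary human umbilical vein endothelial cells | Quantity: 1250 cells per well | Medium: Supplemented EBM, 2% fetal bovine serum | Detection: CellTiter-Glo luminescence measuring cellular ATP | Read-out: % viability vs DMSO wells | Plate: Collagen-coated 384-well format | Times: 72 h exposure, 37 °C, 5% CO2, 30 min RT equilibration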

[5] = MRP1 drug-resistance reversers in H69AR cells – cell-based, doxorubicin co-treatment, pilot screen (AID 601;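 active means viability loss from added drug above about 55%, and viability with drug at most 40%, in both replicates, limit read from the data, passing the limit was not always enough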); conditions: CellTiter-Glo, 72 h, at 10 µM
[6] = yeast transport mutant growth inhibition pilot in 384-well plates, post-Golgi transport modulator project (AID 636; in the data active means inhibition above about 31%); conditions: absorbance 615 nm, about 18 h, stronger effect = higher value
[7] = growth suppression of yeast trafficking mutant, preliminary HTS, modulators of trafficking downstream of Golgi apparatus project, 1536-format plate, OD 615 nm (AID 637; in the data active means inhibition above about 30%); conditions: yeast transport mutant growth, absorbance 615 nm, 18 h; stronger effect = higher value

Structure (SMILES): Cc1cc(NC(=O)c2cc(-c3ccco3)on2)nn1Cc1ccc(Cl)cc1
- IC50 [1]: > 100 µM
- outcome [2]: inactive

Structure (SMILES): N[C@@H](Cc1ccc(O)c(I)c1)C(=O)O
- inhibition [2]: 6% (inactive)

Structure (SMILES): CC(=O)c1ccc(OCC(O)CN2CCN(Cc3ccc4c(c3)OCO4)CC2)cc1 (stereo not drawn)
- inhibition [2]: 3% (inactive)

Structure (SMILES): COc1ccc(OC)c(-c2cc(C(=O)Nc3cc(C)n(Cc4ccc(Cl)cc4)n3)no2)c1
- IC50 [1]: > 100 µM
- outcome [2]: inactive

Structure (SMILES): CC(=O)Nc1cccc(NC(=O)c2oc3ccccc3c2C)c1
- inhibition [2]: 0% (inactive)

Structure (SMILES): O=S(=O)(Nc1nc2ccccc2nc1NCc1ccco1)c1cccs1
- inhibition [2]: 2% (inactive)

Structure (SMILES): Cc1ccc(Cn2ccc(NC(=O)c3cc(-c4ccccc4)on3)n2)cc1
- IC50 [1]: > 100 µM
- outcome [2]: inactive

Structure (SMILES): Cc1cc(NC(=O)c2noc3c2CCCC3)nn1Cc1ccc(Cl)cc1
- IC50 [1]: > 100 µM
- outcome [2]: inactive

Structure (SMILES): COc1ccccc1Nc1ncnc2c1cnn2-c1cccc(C)c1
- inhibition [2]: 0% (inactive)

Structure (SMILES): Cc1nnc2ccc(N3CCC4(CC3)OCCO4)nn12
- inhibition [2]: 0% (inactive)

Structure (SMILES): CN1CCN(C(=O)C2CCN(S(=O)(=O)c3ccc4c(c3)oc(=O)n4C)CC2)CC1
- inhibition [2]: 0% (inactive)

Structure (SMILES): CN(C)c1nc(N(C)C)nc(N(C)C)n1
- inhibition [2]: 2% (inactive)

Structure (SMILES): O=c1[nH]c2ccc(S(=O)(=O)N3CCN(C4CCCCC4)CC3)cc2[nH]c1=O
- inhibition [2]: 1% (inactive)

Structure (SMILES): COc1ccc(-c2cc(C(=O)Nc3cc(C)n(Cc4ccc(Cl)cc4)n3)no2)cc1OC
- IC50 [1]: > 100 µM
- outcome [2]: inactive

Structure (SMILES): CCN(C(=O)COC(=O)c1cc(C)n(-c2ccc(F)cc2)c1C)C1CCS(=O)(=O)C1 (stereo not drawn)
- inhibition [2]: 1% (inactive)

Structure (SMILES): CC1CN(S(=O)(=O)c2cccc(C(=O)OCc3cc(=O)oc4cc(O)ccc34)c2)CC(C)O1 (stereo not drawn)
- inhibition [2]: 7% (inactive)

Structure (SMILES): Cc1ccccc1Cn1cc(NC(=O)c2noc3c2CC(C(C)(C)C)CC3)cn1 (stereo not drawn)
- IC50 [1]: > 100 µM
- outcome [2]: active

Structure (SMILES): COc1ccc2c(c1)CCc1c(C(=O)Nc3cc(C)n(Cc4ccc(Cl)cc4)n3)noc1-2
- IC50 [1]: > 100 µM
- outcome [2]: inactive

Structure (SMILES): CCN(c1cccc(C)c1)S(=O)(=O)c1ccc2[nH]c(=O)c(=O)[nH]c2c1
- inhibition [2]: 7% (inactive)

Structure (SMILES): Cc1ccc(Cn2ccc(NC(=O)c3cc(-c4ccc(Br)cc4)on3)n2)cc1
- IC50 [1]: > 100 µM
- outcome [2]: inactive

Structure (SMILES): COc1ccccc1-c1cc(C(=O)Nc2cc(C)n(Cc3ccc(Cl)cc3)n2)no1
- IC50 [1]: > 100 µM
- outcome [2]: inactive

Structure (SMILES): Cc1cc(C(=O)Nc2cc(C)n(Cc3ccc(Cl)cc3)n2)no1
- IC50 [1]: > 100 µM
- inhibition [2]: 3% (inactive)

Structure (SMILES): C=CCNC(=O)C1CC(=O)N(c2ccc(OCC(=O)Nc3ccc(OC)cc3)cc2)C1 (stereo not drawn)
- inhibition [2]: 0% (inactive)

Structure (SMILES): Cc1ccc(Cn2ccc(NC(=O)c3noc4c3CCCC4)n2)cc1
- IC50 [1]: > 100 µM
- inhibition [2]: 0% (inactive)

Structure (SMILES): CCN=C1SC(CC(=O)Nc2ccccc2OCC)C(=O)N1CC (stereo not drawn)
- inhibition [2]: 0% (inactive)

Structure (SMILES): COCCn1c(SCC(=O)Nc2nnc(C)s2)nnc1-c1ccncc1
- inhibition [2]: 7% (inactive)

Structure (SMILES): Cc1ccc(Cn2ccc(NC(=O)c3cc(-c4ccc(F)cc4)on3)n2)cc1
- IC50 [1]: > 100 µM
- outcome [2]: inactive

Structure (SMILES): Cc1cc(NC(=O)c2cc(-c3cccs3)on2)nn1Cc1ccc(Cl)cc1
- IC50 [1]: > 100 µM
- outcome [2]: inactive

Structure (SMILES): COc1ccccc1-n1c(SCC(N)=O)nnc1-c1ccccc1
- inhibition [2]: 0% (inactive)

Structure (SMILES): Cc1ccc(Cn2ccc(NC(=O)c3cc(-c4cccs4)on3)n2)cc1
- IC50 [1]: > 100 µM
- inhibition [2]: 3% (inactive)

Structure (SMILES): Cc1ccc(Cn2ccc(NC(=O)c3cc(-c4cccc(Cl)c4)on3)n2)cc1
- IC50 [1]: > 100 µM
- outcome [2]: inactive

Structure (SMILES): CCOC(=O)c1ccc(NC(=O)CSc2nnc(COc3ccccc3)n2C)cc1
- inhibition [2]: 0% (inactive)

Structure (SMILES): COc1ccc2c(c1)CCc1c(C(=O)Nc3ccn(Cc4ccc(C)cc4)n3)noc1-2
- IC50 [1]: > 100 µM
- outcome [2]: inactive

Structure (SMILES): COc1cccc(-c2cc(C(=O)Nc3cc(C)n(Cc4ccc(Cl)cc4)n3)no2)c1
- IC50 [1]: > 100 µM
- inhibition [2]: 0% (inactive)

Structure (SMILES): CC(C)(C)NC(=O)C(c1ccco1)N(C(=O)Cn1nnc(-c2ccc(F)cc2)n1)c1ccccc1F (stereo not drawn)
- inhibition [2]: 5% (inactive)

Structure (SMILES): COc1ccc(C(=O)NCCCCCC(=O)O)cc1OC
- inhibition [2]: 0% (inactive)

Structure (SMILES): Cc1ccc(Cn2ccc(NC(=O)c3noc4c3CCCCC4)n2)cc1
- IC50 [1]: > 100 µM
- outcome [2]: inactive

Structure (SMILES): O=c1c2ccccc2[se]n1-c1ccccc1
- IC50 [1]: 0.485 µM [measured here: coupling enzymes counter-screen IC50]
- viability [3]: 67% (inactive)
- viability [4]: 42.1% (inactive)
- differential viability (reversal) ([5]; H69AR cells + 2 uM doxorubicin, stronger effect = higher value): 2.39% (inactive)
- viability ([5]; H69AR cells + 2 uM doxorubicin, measured here: viability with 2 uM doxorubicin, stronger effect = lower value): 1.34%
- viability ([5]; H69AR cells, compound alone cytotoxicity): 3.73%
- inhibition [6]: 0.65% (inactive)
- inhibition [7]: -0.5% (inactive)
